# DNMT1 inh = blocks human DNA methyltransferase DNMT1 | P26358 | DNMT1 molecular beacon, Hinp1I cleavage, fluorescence | inhibition (reported as % activation of signal), % at 10 µM | actives 0.83% (n = 360,000) | AID 588458; in the data active = inhibition above about 50%
# LMPTP block = blocks human LMPTP phosphatase. actives 0.22% (n = 360,000). inhibition, % at 20 µM. recombinant LMPTP-A, OMFP fluorogenic substrate, fluorescence intensity. AID 651560. P24666;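 active = compounds that cut the enzyme signal by at least half of the control window in the single-dose screen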;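 also: plate controls were DMSO wells with enzyme plus substrate for no effect and substrate without enzyme for full effect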
#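 Test system: LMPTP-A phosphatase enzyme; input: 0.625 nM LMPTP-A final; reagent: OMFP substrate, 400 µM final; compound dosing: 20 µM single dose, 3% DMSO; incubation: 50 min dark incubation at room temperature; measured by: endpoint fluorescence intensity from OMFP dephosphorylation; measure: % inhibition relative to no-enzyme and uninhibited control wells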
# Scp-1 inhibitor = Scp-1 (human) phosphatase inhibition | Q9GZU7 | Recombinant Scp1, phosphopeptide, malachite green phosphate absorbance | inhibition, % at 20 µM | actives 0.88% (n = 340,000) | AID 493091;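 active = inhibition above about 50% at 20 µM, limit read from the data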;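 also: plate controls were DMSO wells with enzyme for no effect and wells lacking enzyme for full effect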
#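 Test system: SCP-1 phosphatase catalytic domain, residues 76-261; measured by: colorimetric phosphate reagent with accelerator and stabiliser, absorbance at 630 nm; timing: enzyme reaction 45 min at room temperature, colour 5 min, stabilisation 30 min; also added: Phosphorylated 17-residue peptide substrate; compound dosing: one concentration, 20 µM, with 1.0% DMSO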
# SUMO1-SIM PPI = modulators of human SUMO1-mediated protein-protein interactions. actives 0.33% (n = 360,000). SUMO1 binding to a labelled peptide, TR-FRET, 1 h. P63165. AID 602429. inhibition, % at 20 µM; in the data active = inhibition above about 37%
# STEP block = STEP (human) phosphatase inhibition; P54829; recombinant STEP, OMFP fluorogenic substrate, fluorescence; inhibition, % at 20 µM; actives 0.25% (n = 360,000); AID 588621;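 active = inhibition at 20 µM, scaled per plate between control wells, above about 37%, limit read from the data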;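 also: 0% = DMSO with enzyme and substrate and 100% = substrate only without enzyme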
#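 Measure: Control-normalized % inhibition with plate pattern correction | Test system: STEP phosphatase, cell-free reaction | Medium: pH 6.0 Bis-Tris with DTT and Tween 20 | Technique: Fluorescence, 480/540 nm | Times: Reaction 20 min, ambient temperature | Doses: Single compound dose of 20 µM, 1% DMSO final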
# Scp-1 conf = Scp-1 (human) inhibition, single-dose confirmed; actives 61% (n = 2,500); inhibition, % at 20 µM; recombinant SCP-1 catalytic domain, phosphate release, malachite green absorbance; shares compounds with Scp-1 inhibitor;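 also: plate controls were DMSO with enzyme for no effect and buffer wells lacking enzyme for full effect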
# MG interference = counter-screen for Scp-1 inhibitors: colorimetric interference | shares compounds with Scp-1 inhibitor | Colorimetric interference counterscreen, malachite green absorbance 630 nm | 2,500 tested, under 10 active | apparent inhibition (interference), % at 20 µM;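 also: compounds added after enzyme reaction finished so only phosphate colour detection is probed; plate controls were DMSO wells with completed Scp-1 reaction for no effect and substrate wells lacking enzyme for full effect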
# Scp-1 Tm shift = validation of human Scp-1 inhibitors by thermal shift binding; Recombinant SCP1, Sypro Orange thermal shift Tm; actives 25% (n = 1,500); thermal shift relative to vanadate control, % at 40 µM; shares compounds with Scp-1 inhibitor;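 active = substances whose mean melting-temperature shift, as a percentage of the reference inhibitor's shift, reaches about 5.3%, limit read from the data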;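 also: 0% = Tm of DMSO wells and 100% = Tm with sodium orthovanadate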
# DNMT1 confirm = confirmation of human DNMT1 inhibitors; shares compounds with DNMT1 inh; DNMT1 molecular beacon HinP1I cleavage, fluorescence; inhibition, % at 10 µM; actives 8% (n = 2,300);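 active = average inhibition of at least 30% in the single-concentration confirmation test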
# DNMT1 interf = beacon fluorescence artifact counter-screen | activation (fluorescence interference), % at 10 µM | actives 1% (n = 2,300) | shares compounds with DNMT1 inh | AID 602387 | DNMT1 molecular beacon spectral interference counterscreen, fluorescence 485/520;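 active = activation of at least 30% at 10 µM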;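 also: DNMT1 catalytic domain with a HinP1I cleavage step and a FAM/dabcyl DNA beacon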
# Active calls of the source: *; / = no result shown. Hits are enriched below; roughly 1.7% of the tested compounds scored in any of these assays.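 The calls were made as follows, unless noted: active = inhibition of at least 30% at 20 µM; inactive = the rest.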
SMILES,DNMT1 inh,LMPTP block,Scp-1 inhibitor,SUMO1-SIM PPI,STEP block,Scp-1 conf,MG interference,Scp-1 Tm shift,others
COc1ccc(Br)cc1/C=N/NC(=O)c1ccc2nc[nH]c2c1,-0.7,0.7,3.4,-15.7,2.3,/,/,/,
CN(c1ccccc1)S(=O)(=O)c1cccc(C(=O)NCC(=O)Nc2ccc(F)c(F)c2F)c1,-0.3,0.8,-8.6,5.6,-1.3,/,/,/,
CCCCn1c(SCC(=O)NC(=O)NCc2ccco2)nc2cc(S(N)(=O)=O)ccc21,88.7*,9.2,64.0*,5.2,1.6,58.0*,-12.3,-3.0,DNMT1 confirm=5.0;DNMT1 interf=0.7
Cc1ccc(OCC(=O)NNC(=O)CSc2ncnc3sc(C)c(C)c23)cc1,53.9*,1.8,-0.7,-7.9,-0.6,/,/,/,DNMT1 confirm=2.8;DNMT1 interf=4.7
O=C(c1cc(-c2ccco2)nc2ccccc12)N1CCN(Cc2ccccc2)CC1,-2.6,0.7,-5.7,-2.2,3.2,/,/,/,
O=C1CCCC(O)=C1Sc1ccccc1C(=O)O,66.7*,3.3,56.7*,13.1,7.7,36.8*,-17.8,0.8,DNMT1 confirm=1.8;DNMT1 interf=0.1
COc1ccc(/C=C(\C#N)C(=O)OCC(=O)Nc2c(C)cccc2C(C)C)cc1,3.8,-0.2,-2.0,-5.6,0.4,/,/,/,
COc1cccc(C(=O)N/N=C(\C)c2ccc(NC(=O)Cc3ccccc3)cc2)c1OC,1.9,-1.6,-8.3,-1.7,-1.9,/,/,/,
C/C(CC(=O)Nc1ccc2ccccc2c1)=N\NC(=O)c1ccc(O)c(O)c1,3.7,-2.1,-0.8,-7.4,-1.0,/,/,/,
O=C(COC(=O)c1cncc(Br)c1)NCc1ccco1,102.2*,9.0,88.1*,63.2*,13.7,54.1*,-20.2,-9.6,DNMT1 confirm=4.7;DNMT1 interf=2.7
NS(=O)(=O)c1ccc(NC(=O)/C=C/c2ccco2)cc1,62.4*,4.4,67.8*,0.4,5.4,63.9*,-5.4,4.9,DNMT1 confirm=7.1;DNMT1 interf=-0.4
S=C(c1ccc(Br)cc1)N1CCCC1,-0.6,-1.2,-12.1,2.5,1.2,/,/,/,
O=C(O)/C=C/c1cn(-c2ccccc2)nc1-c1cc2ccccc2oc1=O,1.1,-0.1,-7.4,6.3,4.5,/,/,/,
CC(C)(C)OC(=O)N1CCCC1C(=O)NCCc1ccccc1 (stereo not drawn),1.9,-3.1,96.7*,-4.0,-1.8,-4.4,-4.9,/,
O=C(Cc1cccs1)Nc1nnc(CCc2ccccc2)s1,2.4,0.9,0.3,-3.1,-1.4,/,/,/,
NS(=O)(=O)c1ccc(CNC(=O)Cc2cccs2)cc1,52.0*,50.2*,83.1*,2.4,3.1,47.6*,-18.6,6.9*,DNMT1 confirm=4.9;DNMT1 interf=0.9
O=C(O)/C=C/C(=O)N1CCN(c2cccc(Cl)c2)CC1,10.2,-1.6,2.0,-1.0,1.0,/,/,/,
Cc1cccc(NC(=O)CN2C(=O)S/C(=C\c3ccc(-c4cccc(C(=O)O)c4C)o3)C2=O)c1,/,/,77.5*,/,/,80.8*,-7.6,8.1*,
Cc1ccc(CCN2CC(C(=O)NCCCN3CCOCC3)CC2=O)cc1 (stereo not drawn),2.1,-3.2,-1.9,-1.6,-8.3,-9.3,-10.9,/,
COc1ccc2c(C)cc(SCC(=O)Nc3nsc(-c4ccc(C)cc4)n3)nc2c1,-0.5,2.8,3.4,-0.7,0.2,/,/,/,
O=C(Nc1ccc(F)cc1)C1CCN(S(=O)(=O)c2cccc3nonc23)CC1,-28.2,1.5,1.6,-7.4,9.7,/,/,/,
CCc1nc2cc(NC(=O)C3(C)CCCN(C(C)=O)C3)ccc2o1 (stereo not drawn),-2.6,-1.5,/,13.6,2.2,/,/,/,
CNc1ccc2ncc(-c3ccc(OC)c(OC)c3)n2n1,6.1,0.6,/,-2.0,3.1,/,/,/,
Cc1ccc(C)c(NC(=O)CN(C)C(=O)c2cccc(-n3cccc3)c2)c1,94.3*,8.2,79.3*,14.8,3.6,57.7*,-20.8,-8.1,DNMT1 confirm=8.8;DNMT1 interf=1.5
Cc1cc(=O)[nH]c(SCC(=O)NCC2CCCCC2)c1C#N,-4.3,0.0,4.6,-0.9,1.1,/,/,/,
SMILES,DNMT1 inh,LMPTP block,Scp-1 inhibitor,SUMO1-SIM PPI,STEP block,Scp-1 conf,MG interference,Scp-1 Tm shift,others
COc1ccc(NC(=O)CCNS(=O)(=O)c2cc(Br)ccc2Br)cc1S(N)(=O)=O,-2.2,2.3,1.8,0.9,2.1,-22.5,-18.6,/,
Cc1c(/C(O)=C2/C(=O)C(=O)N(CCN3CCOCC3)C2c2cccnc2)cnn1-c1ccccc1 (stereo not drawn),-0.3,-3.6,-3.1,-5.6,-6.0,/,/,/,
Cc1ccc(S(=O)(=O)c2cc3c(=O)n4ccccc4nc3n(Cc3ccco3)c2=N)cc1,69.0*,25.3,65.7*,4.3,4.8,13.7,5.0,/,DNMT1 confirm=1.3;DNMT1 interf=-1.5
O=C(NC1=NCCS1)C1CCN(S(=O)(=O)c2cc([N+](=O)[O-])ccc2Cl)CC1,75.9*,18.1,90.7*,-20.8,1.8,77.0*,-5.4,11.4*,DNMT1 confirm=2.0;DNMT1 interf=-1.6
Cc1cccc2sc(NC(=O)C3CCN(S(=O)(=O)c4cc([N+](=O)[O-])ccc4Cl)CC3)nc12,56.9*,5.1,79.6*,4.3,12.1,53.8*,-18.6,11.7*,DNMT1 confirm=0.7;DNMT1 interf=-0.8
COc1ccc(OC)c(Nc2nc(-c3sc(NC(=O)C(C)(C)C)nc3C)cs2)c1,-30.3,-0.1,12.4,-5.7,0.4,/,/,/,
Cc1ccc(S(=O)(=O)/N=C2/NC(=O)/C(=C\c3ccco3)S2)cc1,28.6,0.2,15.8,35.8,2.8,/,/,/,

# From PubChem
